TAAR1 agonist = agonists of human TAAR1; activation, % at 3 µM; Q96RJ0; actives 0.99% (n = 360,000); AID 624467; CHO RD-HGA16 TAAR1, Fluo-8 calcium fluorescence; vehicle wells 0%, saturating PEA agonist 100%;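 active means activation above the mean activation of all test compounds in the run plus 3 SD, cut at about 38% in these data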
Target sequence (Q96RJ0 whole entry, looked up): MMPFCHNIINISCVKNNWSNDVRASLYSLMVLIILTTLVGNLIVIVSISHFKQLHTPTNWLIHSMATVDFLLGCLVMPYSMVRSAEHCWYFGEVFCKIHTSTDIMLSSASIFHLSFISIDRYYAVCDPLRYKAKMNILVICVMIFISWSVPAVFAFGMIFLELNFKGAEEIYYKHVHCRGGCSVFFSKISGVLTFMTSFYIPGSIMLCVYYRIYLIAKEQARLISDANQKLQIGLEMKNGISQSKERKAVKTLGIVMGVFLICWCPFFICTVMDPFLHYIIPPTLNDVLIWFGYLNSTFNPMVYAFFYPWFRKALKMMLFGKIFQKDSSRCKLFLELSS
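Test system: RD-HGA16 (CHO) cells co-expressing Gα16 and hTAAR1 / Benchmarks: DMSO vehicle as 0%, PEA at EC100 as 100% / Repeats: no replicates (n 1) / Measure: % activation from peak over basal fluorescence ratio, DMSO-to-PEA scaled / Timing: 17-24 h plating, Fluo-8 75 min 37 °C, 30 min RT / Technique: kinetic Fluo-8 calcium fluorescence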
CHO parental Ca = counter-screen for OX1R antagonists: effect in parental CHO cells | actives 0.63% (n = 330,000) | parental CHO-K1, ATP-induced calcium, Fluo-8 fluorescence | inhibition, % at 5.6 µM;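 active means inhibition above that plate's mean sample inhibition plus 3 SD, cut at about 26% in these data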
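Assay system – parental CHO cells · Reagent – ATP stimulus · Detection – intracellular calcium via Fluo-8 no-wash fluorescent dye · Evaluation – percent inhibition of ATP-evoked calcium rise, normalized to controls · Controls – ATP wells versus no-ATP DMSO wells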
TAAR1 antagonist = antagonists of human TAAR1 | Q96RJ0 | CHO RD-HGA16 TAAR1, Fluo-8 calcium fluorescence, antagonist | inhibition, % at 3 µM | actives 1.5% (n = 360,000);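 active means inhibition above a per-plate cutoff, the mean inhibition of test compounds on that plate plus 3 SD, cut at about 49% in these data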
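Material: CHO RD-HGA16 cells bearing hTAAR1; compound dosing: one-point dosing, 3 µM nominal final; schedule: dye loading 75 min at 37 °C, then 30 min room temperature; measured by: calcium fluorescence with Fluo-8; control set: vehicle and agonist controls; replication: n of 1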
OX1R antag-1 = blocks the human orexin 1 receptor | AID 485270 | O43613 | OX1R-expressing cells, FRET antagonist read-out | inhibition, % at 6.6 µM | actives 1.8% (n = 330,000); in the data active means inhibition mostly above about 38%, no sharp cut-off; inactive means mostly below about 40%
OX1R antag-2 = human HCRTR1 antagonism. O43613. CHO/OX1R cells, Fluo-8 calcium fluorescence, orexin A. inhibition, % at 5 µM. actives 0.43% (n = 330,000). AID 434989;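 active means inhibition above its plate's threshold, mean inhibition of all tested compounds on the plate plus 3 SD, cut at about 37% in these data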
GalR3 antag = antagonists of human GalR3; HEK293 GalR3-CNG cAMP membrane potential fluorescence; galR3 body fused to GalR1 C-terminus; inhibition, % at 3 µM; AID 651719; O60755; actives 0.44% (n = 360,000);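 active means inhibition above the screen-wide average plus 3 SD, cut at about 13% in these data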;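 further: forskolin and galanin both at EC90 stimulate the cells; cAMP rise reported by CNG channel membrane potential dye signal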
Target sequence (O60755 1-299 limits assumed): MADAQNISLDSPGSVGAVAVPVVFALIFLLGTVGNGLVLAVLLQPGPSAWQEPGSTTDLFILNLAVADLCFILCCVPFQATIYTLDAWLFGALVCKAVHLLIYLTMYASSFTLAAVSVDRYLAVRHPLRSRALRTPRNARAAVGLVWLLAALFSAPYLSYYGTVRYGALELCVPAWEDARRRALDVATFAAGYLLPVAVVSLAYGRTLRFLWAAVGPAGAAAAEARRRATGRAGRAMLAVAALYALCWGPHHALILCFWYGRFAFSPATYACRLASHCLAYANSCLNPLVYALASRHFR
Numbers stand for hits; 0 = inactive; - = no result shown. Only some compounds are listed: those with a hit (about 4.2% of all), similar ones and a draw of the others.

SMILES | TAAR1 agonist | CHO parental Ca | TAAR1 antagonist | OX1R antag-1 | OX1R antag-2 | GalR3 antag
COc1ccc(CCN2C(=O)C(Oc3ccccc3C)C2c2ccc3c(c2)OCO3)cc1OC (configuration not stated) | 0 | 0 | 55 | 0 | 0 | 0
CCn1c(Cn2nnc(-c3ccccc3)n2)nnc1SCC(=O)Nc1cccc(C)c1C | 0 | 0 | 0 | 77 | 0 | 0
CCCOc1ccccc1NC(=O)c1ccc(N)cc1 | 0 | 0 | 0 | 0 | 0 | 0
Cc1ccccc1NC(=O)C1CC(=O)N(c2ccccc2F)C1 (configuration not stated) | 0 | 0 | 0 | 0 | 0 | 0
Cc1cccc(/C=N/NC(=O)c2cc(C3CC3)nc3ccccc23)n1 | 0 | 0 | 0 | 74 | 0 | 0
C=CCSc1cc(C)nc2c(-c3ccccc3)cnn12 | 0 | 0 | 0 | 0 | 0 | 0
CCN(CC(=O)Nc1c(F)cccc1F)C(=O)CCc1nc2sc3c(c2c(=O)[nH]1)CCCC3 | 0 | 0 | 0 | 67 | 0 | 0
CNC(=O)c1ccsc1NC(=O)c1ccc2c(c1)CCCC2 | 0 | 0 | 51 | 0 | 0 | 0
CN1CCN(c2ccc(S(=O)(=O)N3CCCCC3)cc2N)CC1 | 0 | 0 | 0 | 0 | 0 | 0
CC(=O)/C(N=Nc1ccc(C(=O)O)cc1[N+](=O)[O-])=C(\C)O | 0 | 0 | 0 | 40.6 | 0 | 0
Cc1ccc(-n2c(C)cc(C(=O)CSc3nncs3)c2C)cc1 | 0 | 0 | 0 | 57 | 92 | 0
O=C(Nc1ccc2c(c1)nc1n2CCN(C2CCCCC2)C1)c1ccco1 | 0 | - | 0 | - | - | 0
O=C(C1CCCO1)N1CCN(Cc2c(O)ccc3ccccc23)CC1 (configuration not stated) | 0 | 28.9 | 0 | 0 | 0 | 0
CN(C(=O)Cn1cc([N+](=O)[O-])ccc1=O)C1CCCCC1 | 0 | 0 | 0 | 0 | 0 | 0
COc1cc(/C=C(\C#N)c2nc3ccccc3[nH]2)c([N+](=O)[O-])cc1OCc1ccccc1 | 0 | 0 | 53.9 | 0 | 0 | 0
CN(C)S(=O)(=O)c1ccc(-c2csc(N/N=C/c3ccc(O)cc3)n2)cc1 | 0 | 0 | 77 | 0 | 0 | 0
COc1cccc(S(=O)(=O)N2CCN(Cc3ccc4c(c3)OCO4)CC2)c1 | 0 | 0 | 0 | 0 | 0 | 0
Cc1nnc(NC(=O)c2ccc3ccccc3c2)s1 | 0 | 0 | 0 | 0 | 0 | 0
N#C/C(=N\Nc1ccc(Cl)c(Cl)c1)C(=O)C1CC1 | 0 | 0 | 0 | 50 | 0 | 0
CC(NC(=O)C1CCN(Cc2ccc(Oc3ccccc3)cc2)CC1)c1cccc2ccccc12 (configuration not stated) | 0 | - | 49 | - | - | 0
CCOC(=O)c1c(C#N)cnn1-c1ccc(C)cc1 | 0 | 0 | 0 | 0 | 0 | 0
COc1ccc(-n2c(=O)cc(N3CC(C)OC(C)C3)[nH]c2=O)cc1 (configuration not stated) | 0 | 0 | 0 | 0 | 0 | 0
Cc1c(C(=O)Nc2ccncc2)sc2nc(-c3ccc(F)cc3)cn12 | 0 | 77 | 0 | 0 | 0 | -
CS(=O)(=O)c1cccc(C(=O)N(CCc2ccccc2)Cc2cccs2)c1 | 38 | 0 | 0 | 0 | 0 | 0
Cc1ccc(NC(=O)CCSc2nnnn2-c2ccc3c(c2)OCO3)cc1C | 0 | 0 | 0 | 71 | 0 | 0
SMILES | TAAR1 agonist | CHO parental Ca | TAAR1 antagonist | OX1R antag-1 | OX1R antag-2 | GalR3 antag
COc1ccc(Oc2cn[nH]c2-c2ccc(O)cc2O)cc1 | 0 | 0 | 0 | 0 | 0 | 0
C=CC[C@@H](CC(=O)N[C@H](CO)Cc1ccccc1)C(=O)N[C@H](COC(=O)[C@@H](CC=C)CC(=O)OC(C)(C)C)Cc1c[nH]c2ccccc12 | 0 | 61 | 65 | 0 | 84 | 0
O=C(CCN1CCN(c2ccccc2)CC1)N/N=C/c1ccc([N+](=O)[O-])o1 | 0 | 0 | 0 | 71.2 | 0 | 0
C/C=C(/C)C(=O)OC1c2c(ccc3ccc(=O)oc23)OC(C)(C)C1OC(C)=O (configuration not stated) | 46 | 0 | 0 | 0 | 0 | 0
Cc1ccc(CCNC(=O)Cn2ccc3cc(S(=O)(=O)N4CCCC4)ccc32)cc1 | 0 | 0 | 0 | 56.0 | 0 | 0
O=C1NC(=O)/C(=C\c2ccc(Br)o2)S1 | 0 | 0 | 0 | 37.9 | 0 | 0
COc1ccc(OC)c(NC(=O)Cn2c(CCC(=O)O)ccc2-c2ccccc2)c1 | 0 | 0 | 0 | 0 | 0 | 0
Cc1ccc(C(=O)c2coc3c2C(=O)C(=O)c2ccccc2-3)cc1 | 0 | 0 | 0 | 47 | 0 | 0
CCCNS(=O)(=O)c1cc(Cl)ccc1OC | 0 | 0 | 0 | 0 | 0 | 0
Cc1cc(C(=O)CSc2nnnn2-c2ccc(O)cc2)c(C)n1C | 0 | 0 | 0 | 0 | 0 | 0
COc1ccc(NC(=O)CN(C)C(=O)CN2C(=O)c3ccc([N+](=O)[O-])cc3C2=O)cc1 | 0 | 0 | 0 | 61 | 0 | 0
Cc1ccc(Oc2ncccc2NC(=O)CC(CC(=O)O)c2ccccc2)c2c1CCC2 (configuration not stated) | 0 | 0 | 0 | 0 | 0 | 0
CCOC(=O)C[C@H]1c2ccccc2S(=O)(=O)N1Cc1ccc(Cl)cc1 | 0 | 0 | 0 | 0 | 0 | 0
COc1ccc(OC)c(/C=C/C(=O)Nc2ccc3c(c2)CCC3)c1 | 0 | 0 | 0 | 69.3 | 0 | 0
COc1ccccc1NS(=O)(=O)c1cccc(NC(=O)Nc2cccc(Cl)c2)c1 | 0 | 30 | 79 | 0 | 0 | 0
CCOC(=O)C(NCc1ccccc1OC)(NC(C)=O)C(F)(F)F (configuration not stated) | 0 | 0 | 0 | 0 | 0 | 0
CCc1nnc(N/N=C/c2ccc(N3CCC(C)CC3)c([N+](=O)[O-])c2)n1N | 0 | 0 | 0 | 59.9 | 0 | 0
NS(=O)(=O)c1cccc(NC(=O)c2cncc(Br)c2)c1 | 0 | 0 | 0 | 0 | 0 | 0
COCCOC(=O)C1=C(C)NC(=O)NC1c1ccco1 (configuration not stated) | 0 | 0 | 0 | 0 | 0 | 0
O=C(Nc1cc(Cl)ccc1O)c1snnc1-c1ccccc1 | 0 | 0 | 0 | 46 | 0 | 0
Cc1nn(-c2ccccc2)c(C)c1/C=C/C(=O)OCC(=O)Nc1ccc(S(N)(=O)=O)cc1 | 0 | 0 | 0 | 0 | 0 | 0
O=[N+]([O-])c1ccc(S(=O)(=O)c2ccccc2)nc1 | 0 | 0 | 0 | 59 | 0 | 0
Cn1c(CNC(=O)c2ccco2)nnc1SCC(=O)c1ccccc1 | 0 | 0 | 0 | 0 | 0 | 0
CCOc1ccc2[nH]c3c(N4CCN(c5ccccn5)CC4)ncnc3c2c1 | 0 | 0 | 0 | 60.8 | 0 | 0
O=C(Cn1cnc2c(nnn2Cc2ccccc2)c1=O)NCC1CCCO1 (configuration not stated) | 0 | 0 | 0 | 0 | 0 | -
O=C(COc1ccc(Br)cc1)Nc1ccc(-c2nnc(-c3ccco3)o2)cc1 | 0 | 0 | 0 | 0 | 0 | 0
CN(C)c1cccc(/C=C(\C#N)c2ccccc2)c1 | 0 | 37.8 | 0 | 0 | 0 | 0
O=C(O)c1ccc(N/N=C/c2ccc(OC(=O)c3ccccc3Cl)cc2)cc1 | 0 | 0 | 58 | 0 | 0 | 0

Assay outcomes from PubChem BioAssay.
